Experimental data taken from ChEMBL document CHEMBL4513216, “Probing the Open Global Health Chemical Diversity Library for Multistage-Active Starting Points for Next-Generation Antimalarials” (ACS Infect Dis, 2020).

Assay: Toxicity liver stage against HepG2, at 10uM
Type: cell-based
Parameters: test concentration 10 uM, cell line HepG2-A16-CD81EGFP
Conditions: human, HepG2-A16-CD81EGFP cells; read-out: INHIBITION
Procedure, shortened: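 Uninfected HepG2-A16-CD81EGFP cells, 3 × 10^3 per well, 1536-well, plated on prespotted compound at 10 μM final, parasite-free screening media added to match infected plates; puromycin 10 μM positive, DMSO 0.5% negative; run in parallel with 48 h PbLuc assay at 37 °C, 5% CO2; viability by CellTiter-Glo luminescence, normalized to controls.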

| Structure (SMILES) | cytotoxicity at 10 µM [%] |
| --- | --- |
| O=C(CCn1nc(C(=O)Nc2ccccc2)ccc1=O)Nc1nccs1 | -2.83 |
| O=C1CCNc2cc3c(cc2CN1CC1CC1)OCO3 | -5.83 |
| Cc1nc(C(=O)N2CCN(S(C)(=O)=O)CC2)c(-c2ccccc2)s1 | 3.23 |
| O=C1CSC(C(F)(F)F)c2c(O)nn(C3CCCC3)c2N1 (stereo unspecified) | 3.49 |
| CC(C)Cn1cnc2ccc(NC(=O)CCCn3cccn3)cc2c1=O | -4.06 |
| O=C1NC(c2ccccc2)=N[C@@]12CC[C@@H]1CN(Cc3ccco3)C[C@@H]12 | -4.34 |
| CN1CC(Oc2ccc(Cl)cc2)=NC(SCC(=O)c2ccccc2)=N1 | -0.731 |
| O=C(Nc1cc(-c2ccccn2)no1)C1CC1 | -5.34 |
| Cn1cc(C(O)CNC(=O)c2sccc2OC(F)F)cn1 (stereo unspecified) | 0.606 |
| CC(C(=O)NC1CC1)S(=O)(=O)Cc1nc(Cc2ccccc2)no1 (stereo unspecified) | 5.42 |
| CN(C)c1nc(CNC(=O)NC2CCc3ccccc32)cs1 (stereo unspecified) | -3.41 |
| CSCc1cc(F)ccc1CNC(=O)N1CCOCC1 | 8.06 |
| CC1CCCN(CCCNC(=O)c2cn(C)nc2-c2cccnc2)C1 (stereo unspecified) | -3.24 |
| O=C1CCCN1Cc1nnc(SCc2ccc3c(c2)CCC3)o1 | 2.03 |
| CCc1noc(CN(Cc2cccs2)C2CC2)n1 | 1.44 |
| CC(C)c1nnc2n1CC(CNCc1nc3ccccc3o1)CC2 (stereo unspecified) | -1.85 |
| CNC(=O)NC(=O)CN1CCN(CC(F)(F)F)CC1(C)C | 10.7 |
| CN(c1nc(CSc2nnc(Cn3cncn3)o2)cs1)C1CC1 | 6.6 |
| Cc1cc(NC(=O)CN(c2ccccc2)C(C)C)on1 | -1.54 |
| CCCC(=O)NC(C)(C)Cc1ccccc1OC | 5.55 |
| CCc1nc(CC)n(CC(=O)NCc2cccc(C)c2)n1 | -2.25 |
| N#CCCCn1nnnc1Cc1ccc(Br)cc1 | 1.56 |
| CCC[C@@H](NC(N)=O)C(=O)N1CCc2ccccc2CC1 | 7.79 |

| Structure (SMILES) | cytotoxicity at 10 µM [%] |
| --- | --- |
| CCOCC1CN(S(=O)(=O)c2cccc(C)c2)Cc2nccn2C1 (stereo unspecified) | -108 |
| O=C(c1ccnn1-c1ccc2ccccn12)N1CCOCC1 | -108 |
| CN(C)c1nccc(-c2cnc(N(C)C)[nH]c2=O)n1 | -1.17 |
| CC(C)NC(=O)NCc1cc(-c2cccc(Cl)c2)nn1C | 3.66 |
| COc1cc(OC)cc(-n2ccnc2-c2cc3n(n2)CCNC3)c1 | -12.2 |
| Cc1cnc(CNC(=O)CC2CCc3ccccc32)cn1 (stereo unspecified) | -0.862 |
| CCCn1c(C)c(CC(=O)NCC(C)O)c2c1CC(C)(C)CC2=O (stereo unspecified) | -7.57 |
| O=C(Nc1ccc(F)cc1)C1CNCCN1C(=O)CSc1ccncc1 (stereo unspecified) | -0.316 |
| Cc1ccc(C(=O)N2CCCC(N)CC2)cc1N1CCNC1=O (stereo unspecified) | -4.35 |
| COCCN(C)C[C@@H]1CN(C(=O)c2ccc(C)c(Cl)c2)C[C@@H]1CO | -0.678 |
| CCCNC(=O)C(C)Oc1ccc(F)cc1 (stereo unspecified) | -3.76 |
| CCCS(=O)(=O)N1C[C@H]2OC(=O)N(CCc3cccc(Cl)c3)[C@H]2C1 | -2.12 |
| CN(C)C(=O)c1ccc2c(c1)N(C)C(CC(=O)NC(C)(C)CO)CO2 (stereo unspecified) | 8.38 |
| CCC(CO)N(Cc1ccccn1)C(=O)c1ccc2c(c1)CCO2 (stereo unspecified) | -14.2 |
| CN(Cc1ccon1)C(=O)C1CC(=O)N(Cc2ccncc2)C1 (stereo unspecified) | -0.368 |
| CC(C(=O)NCc1ccnc(N2CCCC2)c1)n1cccn1 (stereo unspecified) | 0.309 |
| Cc1nc(CN2CCCC(N(C)Cc3nccn3C)C2)no1 (stereo unspecified) | -16.8 |
| Cc1nc(C(=O)N2CCCC2c2c(C)nn(C)c2C)cs1 (stereo unspecified) | -15.8 |
| CCn1cc(CN2CCCN(C(=O)CCCn3cncn3)CC2)cn1 | -12.5 |
| Cc1cn2c(n1)CCC(NC(=O)c1ccc(CS(C)(=O)=O)o1)C2 (stereo unspecified) | -5 |
| c1nnc(Nc2cncc(C3CCCN3)n2)s1 (stereo unspecified) | 3.58 |
| CC(C)N(CC(=O)O)Cc1cccc(Br)c1 | -8.67 |
| Cc1cnn(CC2CN(C=C3NN=C(c4occc4C)O3)CCO2)c1 (stereo unspecified) | -2.9 |
